For series [1], the system named is Candida albicans. As to the kind of experiment: Antifungal activity against Candida albicans ATCC 24433 after 24 to 36 hrs by broth microdilution method. The series is classed as functional, organism-based. The method in brief:
(§1)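 CLSI broth microdilution against yeasts (M27-A3) and filamentous fungi (M38-A2). Read-outs: IC50 (concentration giving 50% growth inhibition), MIC, and MFC (minimum fungicidal concentration), all in μg/mL. Assay done twice in triplicate.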

For series [2], the system named is Candida albicans. In words: Antifungal activity against Candida albicans ATCC 24433 after 72 hrs by broth microdilution method. The series is classed as functional. The note with it: ATCC 24433, 72 h. The method in brief:
as §1
(Broth dilution looks for growth in wells or tubes with falling amounts of substance.)

Series [3] concerns Candida albicans. In words: Antifungal activity against Candida albicans ATCC 10231 after 24 to 36 hrs by broth microdilution method. The series is classed as functional, organism-based. An outline of the steps: as §1
The test system of series [4] is Candida albicans. In words: Antifungal activity against Candida albicans ATCC 10231 after 72 hrs by broth microdilution method. The series is classed as functional. Conditions: ATCC 10231, 72 h. An outline of the steps:
as §1

Series [5] relates to Cryptococcus neoformans. In words: Antifungal activity against Cryptococcus neoformans ATCC 34664 after 24 to 36 hrs by broth microdilution method. The series is classed as functional, organism-based. An outline of the steps:
as §1

The test system of series [6] is Cryptococcus neoformans. In words: Antifungal activity against Cryptococcus neoformans ATCC 34664 after 72 hrs by broth microdilution method. The series is classed as functional. The note with it: ATCC 34664, 72 h. An outline of the steps:
as §1

Series [7] relates to Nakaseomyces glabratus. As to the kind of experiment: Antifungal activity against Candida glabrata NCYC 388 after 24 to 36 hrs by broth microdilution method. The series is classed as functional, organism-based. An outline of the steps: as §1
The test system of series [8] is Nakaseomyces glabratus. As to the kind of experiment: Antifungal activity against Candida glabrata NCYC 388 after 72 hrs by broth microdilution method. The series is classed as functional. Conditions: NCYC 388, 72 h. An outline of the steps: as §1
Series [9] concerns Candida tropicalis. As to the kind of experiment: Antifungal activity against Candida tropicalis ATCC 750 after 24 to 36 hrs by broth microdilution method. The series is classed as functional, organism-based. The method in brief: as §1
The subject of series [10] is Candida tropicalis. In words: Antifungal activity against Candida tropicalis ATCC 750 after 72 hrs by broth microdilution method. The series is classed as functional. Conditions: ATCC 750, 72 h. The method in brief:
as §1

The test system of series [11] is Aspergillus niger. As to the kind of experiment: Antifungal activity against Aspergillus niger ATCC 10578 after 48 hrs by broth microdilution method. Conditions: ATCC 10578, 48 h. The series is classed as functional, organism-based. An outline of the steps:
as §1

Series [12] concerns Aspergillus niger. As to the kind of experiment: Antifungal activity against Aspergillus niger ATCC 10578 after 72 hrs by broth microdilution method. The series is classed as functional. Conditions: ATCC 10578, 72 h. An outline of the steps:
as §1

Series [13] is described as follows: Toxicity in human RBC assessed as hemolysis upto 128 ug/ml. The series is classed as cell-based. Conditions: erythrocyte.

In brackets after ≈: the same amount, converted by molar mass. Bounds are passed on as bounds.

What is called MIC is the lowest concentration that inhibits growth of the organism. Read a high MIC as weaker potency. The term MFC denotes the smallest concentration meeting the test's criterion for killing the fungus. A higher MFC goes with weaker fungicidal potency. The term IC50 denotes the concentration at which inhibition is half-maximal.

As for `CC(Cc1ccc(C(C)(C)C)cc1)C(=O)NC[Si](C)(C)c1ccccc1` (configuration not stated), the MIC against Candida albicans [1], with Candida albicans [3], with Cryptococcus neoformans [5], against Nakaseomyces glabratus [7], against Candida tropicalis [9] and with Aspergillus niger [11] was ≥ 256 µg/mL each time. For the same compound, the MFC in the series with Candida albicans [2], with Candida albicans [4], with Cryptococcus neoformans [6], in the series on Nakaseomyces glabratus [8], with Candida tropicalis [10] and against Aspergillus niger [12] was ≥ 256 µg/mL in each case.

On to `CC(Cc1ccc([Si](C)(C)C)cc1)CN1CCCC1` (configuration not stated), for which the IC50 was 0.97 µg/mL (≈ 3.52 µM) in the series on Candida albicans [1]; 0.31 µg/mL (≈ 1.13 µM) in the series on Candida albicans [3]; 0.25 µg/mL (≈ 0.907 µM) in the series on Cryptococcus neoformans [5]; 0.319 µg/mL (≈ 1.16 µM) with Nakaseomyces glabratus [7]; 2.76 µg/mL (≈ 10 µM) in the series with Candida tropicalis [9]; 50.1 µg/mL (≈ 182 µM) with Aspergillus niger [11]. The MIC in the series on Candida albicans [1] amounted to 2 µg/mL (≈ 7.26 µM); in the series with Candida albicans [3], 0.5 µg/mL (≈ 1.81 µM); against Cryptococcus neoformans [5], 1 µg/mL (≈ 3.63 µM); in the series on Nakaseomyces glabratus [7] it was 1 µg/mL (≈ 3.63 µM); in the series with Candida tropicalis [9], 16 µg/mL (≈ 58.1 µM); against Aspergillus niger [11] it was 64 µg/mL (≈ 232 µM). In addition, the MFC is 8 µg/mL (≈ 29 µM) with Candida albicans [2]; 2 µg/mL (≈ 7.26 µM) against Candida albicans [4]; 4 µg/mL (≈ 14.5 µM) against Cryptococcus neoformans [6]; 32 µg/mL (≈ 116 µM) in the series with Nakaseomyces glabratus [8]; 128 µg/mL (≈ 465 µM) in the series with Candida tropicalis [10]; 256 µg/mL (≈ 929 µM) in the series on Aspergillus niger [12].

Turning to `CC(Cc1ccc(C(C)(C)C)cc1)CN1CC[Si](C)(C)CC1` (configuration not stated), the IC50 amounted to 1.85 µg/mL (≈ 5.83 µM) in the series on Candida albicans [1]; 0.31 µg/mL (≈ 0.976 µM) with Candida albicans [3]; 0.875 µg/mL (≈ 2.76 µM) in the series on Cryptococcus neoformans [5]; 1.52 µg/mL (≈ 4.79 µM) in the series with Nakaseomyces glabratus [7]; 16 µg/mL (≈ 50.4 µM) in the series with Candida tropicalis [9]; 13.8 µg/mL (≈ 43.5 µM) with Aspergillus niger [11]. Besides, the MIC in the series with Candida albicans [1] turned out to be 4 µg/mL (≈ 12.6 µM); against Candida albicans [3], 0.5 µg/mL (≈ 1.57 µM); against Cryptococcus neoformans [5], 2 µg/mL (≈ 6.3 µM); with Nakaseomyces glabratus [7], 4 µg/mL (≈ 12.6 µM); against Candida tropicalis [9] it was 64 µg/mL (≈ 202 µM); with Aspergillus niger [11], 32 µg/mL (≈ 101 µM). In addition, the MFC in the series with Candida albicans [2] amounted to 8 µg/mL (≈ 25.2 µM); in the series on Candida albicans [4], 0.5 µg/mL (≈ 1.57 µM); with Cryptococcus neoformans [6], 4 µg/mL (≈ 12.6 µM); in the series on Nakaseomyces glabratus [8] it was 8 µg/mL (≈ 25.2 µM); against Candida tropicalis [10], 64 µg/mL (≈ 202 µM); in the series with Aspergillus niger [12] it was 64 µg/mL (≈ 202 µM). Further, in series [13], the Activity entry is “Non-toxic”.

In the case of `CCC(C)(C)c1ccc(CC(C)CN2CC[Si](C)(C)CC2)cc1` (configuration not stated), the IC50 was found to be 1.68 µg/mL (≈ 5.07 µM) in the series on Candida albicans [1]; 0.28 µg/mL (≈ 0.844 µM) in the series with Candida albicans [3]; 1.4 µg/mL (≈ 4.22 µM) with Cryptococcus neoformans [5]; 1.47 µg/mL (≈ 4.43 µM) in the series with Nakaseomyces glabratus [7]; 13.8 µg/mL (≈ 41.6 µM) in the series with Candida tropicalis [9]; 0.16 µg/mL (≈ 0.482 µM) with Aspergillus niger [11]. For the same compound, the MIC against Candida albicans [1] was determined as 4 µg/mL (≈ 12.1 µM); in the series on Candida albicans [3] it was 0.5 µg/mL (≈ 1.51 µM); against Cryptococcus neoformans [5], 2 µg/mL (≈ 6.03 µM); against Nakaseomyces glabratus [7], 4 µg/mL (≈ 12.1 µM); in the series on Candida tropicalis [9] it was 64 µg/mL (≈ 193 µM); against Aspergillus niger [11], 0.5 µg/mL (≈ 1.51 µM). Also, the MFC turned out to be 16 µg/mL (≈ 48.2 µM) against Candida albicans [2]; 64 µg/mL (≈ 193 µM) in the series with Candida albicans [4]; 4 µg/mL (≈ 12.1 µM) in the series with Cryptococcus neoformans [6]; 4 µg/mL (≈ 12.1 µM) with Nakaseomyces glabratus [8]; 256 µg/mL (≈ 772 µM) in the series on Candida tropicalis [10]; 64 µg/mL (≈ 193 µM) in the series with Aspergillus niger [12].

As for `CC(Cc1ccc(C(C)(C)C)cc1)C(=O)N1CC[Si](C)(C)CC1` (configuration not stated), the MIC in the series with Candida albicans [1], in the series with Candida albicans [3], in the series on Cryptococcus neoformans [5], against Nakaseomyces glabratus [7], against Candida tropicalis [9] and against Aspergillus niger [11] was ≥ 256 µg/mL each time. Also, the MFC in the series on Candida albicans [2], with Candida albicans [4], against Cryptococcus neoformans [6], in the series on Nakaseomyces glabratus [8], in the series on Candida tropicalis [10] and in the series on Aspergillus niger [12] was ≥ 256 µg/mL throughout.

In the case of `CCN(CC)CC(C)Cc1ccc([Si](C)(C)C)cc1` (configuration not stated), the IC50 with Candida albicans [1] came to 3.75 µg/mL (≈ 13.5 µM); in the series with Candida albicans [3] it was 0.57 µg/mL (≈ 2.05 µM); in the series with Cryptococcus neoformans [5], 1.5 µg/mL (≈ 5.4 µM); in the series with Nakaseomyces glabratus [7], 1.85 µg/mL (≈ 6.67 µM); with Candida tropicalis [9], 4.85 µg/mL (≈ 17.5 µM); in the series with Aspergillus niger [11], 64 µg/mL (≈ 231 µM). In addition, the MIC with Candida albicans [1] was found to be 8 µg/mL (≈ 28.8 µM); in the series on Candida albicans [3], 2 µg/mL (≈ 7.21 µM); against Cryptococcus neoformans [5], 4 µg/mL (≈ 14.4 µM); in the series with Nakaseomyces glabratus [7], 4 µg/mL (≈ 14.4 µM); against Candida tropicalis [9], 16 µg/mL (≈ 57.7 µM); against Aspergillus niger [11] it was 256 µg/mL (≈ 922 µM). The MFC is 32 µg/mL (≈ 115 µM) in the series on Candida albicans [2]; 4 µg/mL (≈ 14.4 µM) against Candida albicans [4]; 32 µg/mL (≈ 115 µM) against Cryptococcus neoformans [6]; > 256 µg/mL with Nakaseomyces glabratus [8]; 256 µg/mL (≈ 922 µM) against Candida tropicalis [10]; > 256 µg/mL with Aspergillus niger [12].

Values taken from ChEMBL document CHEMBL3751707, “Silicon Incorporated Morpholine Antifungals: Design, Synthesis, and Biological Evaluation” (ACS Med Chem Lett, 2015).
